High-throughput results from PubChem BioAssay.
In the library only some 2.3% were active in any assay of this set; here they are far more common.
TRPC4 act – opens the mouse TRPC4 cation channel. AID 2237. HEK293 TRPC4beta/mu-opioid, Fluo4 calcium fluorescence; stronger effect = higher value. B-score at 10 µM. Q9QUQ5. hit rate 0.49% among 310,000;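 active = B-score above 5 SD of library B-scores, and initial fluorescence ratio not above library mean plus 5 SD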;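 also: positive B-score marks a calcium rise read as TRPC4 activation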
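System – HEK293 cells stably co-expressing mouse TRPC4beta and mu-opioid receptor · Signal – Fluo4 calcium-sensitive dye fluorescence, kinetic, 1 Hz baseline · Benchmarks – buffer (low) and maximal DAMGO (high) · Read-out – B score of integrated fluorescence ratio per well · Incubation – dye loading 45 min room temperature, 110 s kinetic read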
TRPC6 activator – activators of mouse TRPC6 channel | Q61143 | HEK293-TRPC6 membrane potential dye fluorescence; stronger effect = higher value | B-score at 10 µM | hit rate 0.13% among 310,000 | AID 2550;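 active = B-score of the integrated fluorescence ratio above library mean plus 3 SD, and starting fluorescence ratio within library mean plus 5 SD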;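 also: higher score means more depolarization so channel activation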
TRPC6 inhibitor – inhibitors of mouse TRPC6 channel | HEK293-TRPC6, membrane potential dye, ACh-evoked depolarization; stronger effect = lower value | B-score at 10 µM | hit rate 1.1% among 310,000 | AID 2553;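 active = B-score under library mean minus 3 SD, initial fluorescence not abnormally high, positive integrated signal ratio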;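 also: B-score derived from integrated fluorescence ratio over the kinetic read; more negative B-score means stronger inhibition of depolarization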
TRPC4 potent – TRPC4 (mouse) allosteric potentiation | B-score at 10 µM | Q9QUQ5 | AID 2227 | HEK293 TRPC4beta/mu-opioid, DAMGO EC20, Fluo-4 Ca2+ flux; stronger effect = higher value | hit rate 0.42% among 310,000;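 active = B-score of calcium response area above 5 SD of library B-scores, with initial fluorescence ratio within 5 SD of library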;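 also: B-score of integrated fluorescence ratio over time as area under calcium response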
TRPC4 inh – blocks the mouse TRPC4 cation channel | hit rate 0.39% among 300,000 | B-score at 10 µM | Q9QUQ5 | HEK293 TRPC4beta/mu-opioid, DAMGO-evoked Fluo4 calcium flux; stronger effect = lower value;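 active = B-score over 3 SD under the library average, no early fluorescence shift, positive overall ratio signal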
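test system = HEK293 cells with stable TRPC4beta plus mu-opioid receptor expression | detection = Fluo4 Ca2+ flux fluorescence | read-out = integrated fluorescence ratio relative to baseline, converted to per-well B score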
An asterisk follows results filed as active; i = inactive; . = no result shown.

SMILES	TRPC4 act	TRPC6 activator	TRPC6 inhibitor	TRPC4 potent	TRPC4 inh
Cc1ccc2nc(N(CCCN(C)C)C(=O)c3ccc(Br)s3)sc2c1	i	i	i	i	i
O=C(Nc1ccccc1-c1ccccc1)c1cnccn1	i	i	i	13*	i
COc1ccc2nc3cc(Cl)ccc3c(Nc3cc(CN4CCCC4)c(O)c(CN4CCCC4)c3)c2n1	i	i	-6.6*	i	i
CN1c2ccc([N+](=O)[O-])cc2N(C)C1(C)c1ccccc1 (stereo not drawn)	i	i	i	i	i
CC1(C)Cc2nc3oc4c(=O)n(CC(=O)Nc5ccccc5)cnc4c3cc2CO1	i	i	i	i	-6*
COc1ccc(-c2cc3ccc(OC(C)C(=O)O)cc3oc2=O)cc1 (stereo not drawn)	i	i	i	i	i
COc1cccc(C(=O)OC2CCCN(C)C2)c1 (stereo not drawn)	129*	i	i	i	i
COc1ccc(CNCC(O)COc2ccc(C(C)(C)c3ccccc3)cc2)cc1 (stereo not drawn)	i	i	i	i	i
O=C(c1cc2cc(Br)cc(Br)c2oc1=O)N1CCCC1	i	i	i	17*	i
CC1(/[N+]([O-])=C\c2ccccc2F)CCCCC1=O (stereo not drawn)	i	i	i	i	i
O=C(CCNC(=O)c1ccccc1Cl)Nc1ccccc1N1CCCC1	i	i	i	i	i
COc1ccc(C)cc1NC(=O)CCNC(=O)Cn1cnc2ccccc2c1=O	i	i	i	i	i
CN1CCCC(OC(=O)c2cc(Cl)ccc2Cl)C1 (stereo not drawn)	65*	i	i	13*	i
Cc1ccc2c(c1)NC(=O)C(CC(=O)NCCCN1CCCCC1C)O2 (stereo not drawn)	i	i	i	i	i
CN(C)c1nc(N)c([N+](=O)[O-])c(NCC2CCCO2)n1 (stereo not drawn)	i	i	i	i	i
CC(C)C(=O)NC(C)C(c1cccs1)N1CCN(c2ccccc2)CC1 (stereo not drawn)	53*	i	i	i	i
COc1cccc(-c2nc(NCC3CCCO3)c3ccccc3n2)c1O (stereo not drawn)	i	i	i	i	i
CN1CCCC(OC(=O)c2cc(Cl)cc(Cl)c2)C1 (stereo not drawn)	193*	i	i	i	i
COCCN1CCN(c2c3c(nc4cc(-c5cccc(F)c5)nn24)CCC3)CC1	60*	i	i	11*	i
COc1ccc(C)cc1S(=O)(=O)Nc1ccc(F)c(Cl)c1	i	i	i	10*	i
Fc1cc(Br)ccc1COc1ccc(-c2nnco2)cc1	i	i	i	i	i
CCOC(=O)C1(CCc2ccccc2)CCN(Cc2ccc(O)cc2)CC1	49*	i	i	i	-6*
CC(C)C(NC(=O)c1ccc(C(C)(C)C)cc1)C(=O)NCC(c1ccccc1)N(C)C (stereo not drawn)	i	i	i	i	-7*
C=CCNCc1cccn1-c1sc2c(c1C#N)CCCC2	i	i	i	i	i
COc1ccc(C(CNC(=O)c2cccc(Br)c2)N2CCCC2)cc1 (stereo not drawn)	89*	i	i	i	i
SMILES	TRPC4 act	TRPC6 activator	TRPC6 inhibitor	TRPC4 potent	TRPC4 inh
CC1(C)CC(NCCN2CCN(C3=CC(=C(C#N)C#N)CC(C)(C)C3)CC2)=CC(=C(C#N)C#N)C1	55*	i	i	i	.
O=C(Nc1ccc(N2CCCC2)cc1)c1ccc(Br)o1	i	i	i	i	i
CCCOc1ccc(CSC(=N)N)cc1C(=O)OC	185*	i	i	i	i
CN(N)c1nc(C(F)(F)F)nc2ccccc12	i	i	i	i	i
O=C(O)C1(c2ccccc2)CCN(S(=O)(=O)c2cccc(Cl)c2)CC1	i	i	i	i	i
Cc1ccc(-c2nc(CS(=O)(=O)CC(=O)Nc3cc(F)ccc3F)c(C)o2)cc1	i	i	i	i	i
O=C(Cc1ccccc1)NCCCN1CCN(CCCNC(=O)Cc2ccccc2)CC1	i	i	i	11*	i
COCCN(C(=O)Cn1nnc2ccccc21)C(C(=O)NC1CCCC1)c1cc(OC)ccc1OC (stereo not drawn)	i	24.5*	i	i	i
CCc1nnc(NC(=O)c2nc3nc(C)cc(C)n3n2)s1	i	i	-5.51*	i	i
Cc1ccc(C2c3c(C)nn(-c4ccc([N+](=O)[O-])cc4)c3N=C3C(=O)Nc4ccccc4N32)cc1 (stereo not drawn)	i	i	-5.28*	i	i
COC(=O)Cn1c(=NC(=O)CCS(=O)(=O)c2ccccc2)sc2c(OC)ccc(OC)c21	i	i	i	i	i
S=C(NCc1ccccc1)N1CCc2ccccc2C1	i	i	i	i	.
O=C(NC(=S)Nc1ccc(Cl)cn1)c1cc([N+](=O)[O-])ccc1N1CCOCC1	i	i	i	i	i
Cc1cc(C)n(C(=O)/C(C#N)=N/Nc2cc(Cl)cc(Cl)c2)n1	i	i	-6.52*	i	i
COc1ccc(N2CCN(C(=O)Cn3nnc(-c4ccc(OC)c(OC)c4)n3)CC2)cc1	i	i	i	i	i
COc1cc2c(cc1OC)C(c1ccc(-c3ccc(Cl)cc3Cl)o1)=NCC2	i	i	i	i	i
CC(C)c1ccc(CN2C(=O)NC3(CCCCCC3)C2=O)cc1	i	i	i	i	i
O=C1N[C@@H](Cc2cn(S(=O)(=O)c3ccccc3)c3ccccc23)C(=O)N[C@H]1Cc1ccccc1	i	i	i	i	i
Cc1ccc(CNc2ccc3c(c2)ncn3C)cc1	i	i	i	i	i
O=C(Cn1ncc2c(=O)oc3ccccc3c21)NC1CC1	i	i	i	i	i
CCC(=O)NC(C)C(c1cccs1)N1CCN(c2ccccc2)CC1 (stereo not drawn)	119*	i	i	i	i
O=C(CC1C(=O)NCCN1CC1CCCCC1)NCCc1ccc(F)cc1 (stereo not drawn)	51*	i	i	i	i
Cc1ccc(CNC(=O)CSc2nnc(CNC(=O)c3ccccc3)o2)cc1	i	i	i	i	i
COc1cccc(CNC(=O)CCC2CCCN(c3cc(C)nc(N(C)C)n3)C2)c1 (stereo not drawn)	i	i	i	i	-6*
CC(=O)Nc1ccc(S(=O)(=O)n2cnc(C)c2)cc1	i	i	i	i	i
Cc1ccc(Nc2cc(C)nc3ccc(C)cc23)cc1	i	i	i	i	-6*
Cc1onc(-c2ccccc2)c1C(=O)Nc1ccc(S(=O)(=O)N2CCOCC2)cc1	i	i	i	i	i
C/C(CC(=O)N(C(C)C)C(C)C)=N\NC(=O)COc1ccc(Br)cc1Br	i	i	i	i	i
